{"source": "ChEMBL document CHEMBL1127829", "about": "“Nonpeptide peptidomimetic antagonists of the neuropeptide Y receptor: benextramine analogs with selectivity for the peripheral Y2 receptor” (J Med Chem, 1994)", "key": {"[1]": {"assay": "Concentration producing half maximal displacement of [3H]NPY specific binding from benextramine sensitive NPY binding sites in rat brain membranes", "assay_type": "cell membranes", "procedure,_shortened": "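Membranes from male Sprague–Dawley rat brain (250–300 g), 1.2–1.6 mg protein/mL, were incubated with 1.0 nM [3H]NPY and 10–12 concentrations (10⁻³–10⁻⁷ M) of compound. Incubation was in duplicate in Krebs–Ringer bicarbonate with 50 mM phosphate, 0.1% BSA and 0.05% bacitracin (pH 7.4), at 25 °C for 90 min. Nonspecific binding was set with 1 μM NPY. Bound ligand was collected on PEI-treated GF/A filters and counted by scintillation. Runs were done at least in triplicate, and averaged data were fit to a two-site competitive isotherm.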"}, "[2]": {"species": "Rattus norvegicus", "assay": "Relative potency in displacing 1 nM [3H]NPY from benextramine-sensitive rat brain NPYsites"}, "[3]": {"assay": "Percentage of maximum displacement of 1.0 nM [3H]NPY from rat brain membranes homogenates using 1.0 uM NPY to determine specific binding", "assay_type": "cell membranes", "conditions": "Membrane", "procedure,_shortened": "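Rat brain membranes (1.2–1.6 mg protein/mL) were incubated with 1.0 nM [3H]NPY and 10⁻³–10⁻⁷ M compound in duplicate. Buffer was pH 7.4 Krebs–Ringer bicarbonate/phosphate with BSA and bacitracin, at 25 °C for 90 min. Nonspecific binding was defined with 1.0 μM NPY, and results were filtered and counted by scintillation. The value is the maximal percentage of specific [3H]NPY binding displaced, from at least triplicate experiments.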"}}, "data": [{"compound": "c1ccc2cc(CNCCCCCCNCCCCCCNCCCCCCNCc3ccc4ccccc4c3)ccc2c1", "values": [{"measurement": "IC50", "setting": "[1]", "value": 48.3, "unit": "µM"}, {"measurement": "Relative potency", "setting": "[2]", "value": 1}, {"measurement": "maximal displacement of specific binding", "setting": "[3]", "value": 75, "unit": "%"}]}, {"compound": "N=C(N)N(CCCCCCNCc1ccc2ccccc2c1)CCSSCCN(CCCCCCNCc1ccc2ccccc2c1)C(=N)N", "values": [{"measurement": "IC50", "setting": "[1]", "value": 14.8, "unit": "µM"}, {"measurement": "Relative potency", "setting": "[2]", "value": 3.9}, {"measurement": "maximal displacement of specific binding", "setting": "[3]", "value": 76, "unit": "%"}]}, {"compound": "N=C(N)N(CCCCCCNCc1ccc2ccccc2c1)CCCCCCN(CCCCCCNCc1ccc2ccccc2c1)C(=N)N", "values": [{"measurement": "IC50", "setting": "[1]", "value": 18.4, "unit": "µM"}, {"measurement": "Relative potency", "setting": "[2]", "value": 2.6}, {"measurement": "maximal displacement of specific binding", "setting": "[3]", "value": 72, "unit": "%"}]}, {"compound": "N=C(N)N(CCCCCCNCC12C[C@H]3C[C@@H](C1)C[C@@H](C2)C3)CCSSCCN(CCCCCCNCC12C[C@H]3C[C@@H](C1)C[C@@H](C2)C3)C(=N)N", "values": [{"measurement": "IC50", "setting": "[1]", "value": 15, "unit": "µM"}, {"measurement": "Relative potency", "setting": "[2]", "value": 3.8}, {"measurement": "maximal displacement of specific binding", "setting": "[3]", "value": 68, "unit": "%"}]}, {"compound": "COc1ccccc1CNCCCCCCNCCSSCCNCCCCCCNCc1ccccc1OC", "note": "[BENEXTRAMINE]", "values": [{"measurement": "IC50", "setting": "[1]", "value": 57.6, "unit": "µM"}, {"measurement": "Relative potency", "setting": "[2]", "value": 1}, {"measurement": "maximal displacement of specific binding", "setting": "[3]", "value": 65, "unit": "%"}]}, {"compound": "c1ccc2cc(CNCCCCCCNCCSSCCNCCCCCCNCc3ccc4ccccc4c3)ccc2c1", "values": [{"measurement": "IC50", "setting": "[1]", "value": 31.3, "unit": "µM"}, {"measurement": "Relative potency", "setting": "[2]", "value": 1.8}, {"measurement": "maximal displacement of specific binding", "setting": "[3]", "value": 68, "unit": "%"}]}]}
